According to ChEMBL document CHEMBL2150980 (Eur J Med Chem, 2012):

Assays:
[1] = molecular target: T1, Alpha-1D adrenergic receptor (Homo sapiens, UniProt P25100); test: Displacement of [3H]prazosin from human cloned alpha1D adrenoceptor expressed in CHO cell membranes after 30 mins by liquid scintillation counter
T1 sequence (P25100 whole entry): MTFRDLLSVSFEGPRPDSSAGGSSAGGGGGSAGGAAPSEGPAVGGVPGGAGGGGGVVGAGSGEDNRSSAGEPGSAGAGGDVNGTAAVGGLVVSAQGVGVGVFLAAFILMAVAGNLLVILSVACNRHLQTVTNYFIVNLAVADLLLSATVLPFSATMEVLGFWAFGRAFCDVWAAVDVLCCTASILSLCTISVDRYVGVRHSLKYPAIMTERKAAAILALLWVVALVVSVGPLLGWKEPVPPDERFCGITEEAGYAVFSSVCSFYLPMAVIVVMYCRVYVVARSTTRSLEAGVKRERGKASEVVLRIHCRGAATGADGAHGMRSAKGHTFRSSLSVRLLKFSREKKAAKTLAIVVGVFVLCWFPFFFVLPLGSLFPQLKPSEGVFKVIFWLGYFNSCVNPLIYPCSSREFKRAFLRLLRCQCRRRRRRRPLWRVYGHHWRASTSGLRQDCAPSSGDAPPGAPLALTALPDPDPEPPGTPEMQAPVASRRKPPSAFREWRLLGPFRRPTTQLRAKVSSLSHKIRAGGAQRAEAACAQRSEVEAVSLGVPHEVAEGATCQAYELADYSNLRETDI

[2] = molecular target: T2, Alpha-1A adrenergic receptor (Homo sapiens, UniProt P35348); test: Displacement of [3H]prazosin from human cloned alpha1A adrenoceptor expressed in CHO cell membranes after 30 mins by liquid scintillation counter
T2 sequence (P35348 whole entry): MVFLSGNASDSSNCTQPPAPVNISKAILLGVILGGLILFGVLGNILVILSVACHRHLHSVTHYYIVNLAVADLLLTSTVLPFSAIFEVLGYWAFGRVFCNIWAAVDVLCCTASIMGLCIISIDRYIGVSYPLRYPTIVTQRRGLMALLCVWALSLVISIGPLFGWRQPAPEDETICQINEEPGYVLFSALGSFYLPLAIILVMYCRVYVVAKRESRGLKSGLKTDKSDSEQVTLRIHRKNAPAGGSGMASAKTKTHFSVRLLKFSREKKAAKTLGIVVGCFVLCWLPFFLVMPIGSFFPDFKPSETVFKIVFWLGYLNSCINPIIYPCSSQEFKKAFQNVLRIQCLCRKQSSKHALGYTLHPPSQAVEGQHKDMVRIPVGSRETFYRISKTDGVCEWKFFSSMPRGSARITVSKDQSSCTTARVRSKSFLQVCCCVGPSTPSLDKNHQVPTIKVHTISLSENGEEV
How it was run: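 Membranes incubated 30 min at 25 °C with 0.5 nM [3H]-prazosin ± compound (0.3–1000 nM) in 50 mM buffer, pH 7.7, containing pargyline and 0.1% ascorbic acid. Unlabelled prazosin defined nonspecific binding. GF/B filtration, scintillation counting.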

Row | Ki [1] | Ki [2] | Compound
1 | 0.372 nM | 0.912 nM | COc1cccc(OC)c1OCCNC[C@H]1COc2cccc(OC)c2O1.Cl
2 | 0.708 nM | 0.891 nM | COc1cccc(OC)c1OCCNC[C@H]1COc2cccc(Cl)c2O1.Cl
3 | 79.4 nM | 24 nM | COc1cccc(OC)c1OCCNC[C@H]1COc2c(OC)cccc2O1.Cl

More lines, now with the values behind:

Row | Compound | Ki [1] | Ki [2]
4 | COc1cccc(OC)c1OCCNC[C@H]1COc2cccc(O)c2O1.Cl | 8.91 nM | 2.19 nM
5 | COc1cccc(OC)c1OCCNC[C@H]1COc2cccc(F)c2O1.Cl | 0.49 nM | 0.646 nM
